GASC1 inh – inhibitors of human demethylase GASC-1 KDM4C; Q9H3R0; GST-KDM4C 2-372, H3K9me3 peptide, LANCE TR-FRET; inhibition, % at 12.5 µM; 0.15% of 96,000 active; AID 720574;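 active = mean replicate inhibition above about 25%, with at least 55% of replicates also reaching it, limit read from the data, passing the limit was not always enough; inconclusive = only one of those two conditions met; inactive = neither condition met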
Target sequence (Q9H3R0 2-372 limits assumed): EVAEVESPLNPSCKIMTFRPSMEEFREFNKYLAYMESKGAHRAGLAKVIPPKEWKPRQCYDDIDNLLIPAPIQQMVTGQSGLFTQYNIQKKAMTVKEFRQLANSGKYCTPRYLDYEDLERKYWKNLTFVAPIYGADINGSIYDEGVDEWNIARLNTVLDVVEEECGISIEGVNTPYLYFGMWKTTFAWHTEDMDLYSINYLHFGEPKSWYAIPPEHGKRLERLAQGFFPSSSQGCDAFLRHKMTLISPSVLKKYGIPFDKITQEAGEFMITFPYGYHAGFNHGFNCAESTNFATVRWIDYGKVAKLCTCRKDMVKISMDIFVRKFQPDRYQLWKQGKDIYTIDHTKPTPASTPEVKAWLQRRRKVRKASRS
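Material: GST-tagged GASC-1 (JMJD2C) catalytic fragment, aa 2-372. Input: enzyme final amount 10 nM. Medium: HEPES buffer, pH 7.5, plus ascorbate. Reagent: H3K9me3 peptide substrate, Fe(II), 2-oxoglutarate. Doses: single dose. Times: reaction 30 min RT, detection step 1 h RT. Measured by: LANCE TR-FRET. Evaluation: Fall in 671/618 emission ratio as inhibition.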
IDH1 mut inh – inhibitors of human IDH1 R132H. O75874. IDH1 R132H reductase, diaphorase/resazurin fluorescence, 60 min. inhibition, % at 10 µM. 0.18% of 70,000 active. AID 624101; in the data active = inhibition above about 34%; inconclusive = no clear call, values can overlap the other calls; inactive = below about 11%;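 also: 0% = DMSO and 100% = no enzyme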
T cruzi growth-1 – blocks T. cruzi growth in NIH3T3 culture; T. cruzi beta-gal in NIH3T3, GalScreen luminescence, 90 h; inhibition, % at 8.34 µM; 5.9% of 77,000 active;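 active = mean inhibition above about 93%, with at least 55% of replicates each passing it, limit read from the data, passing the limit was not always enough; inconclusive = only one of those two conditions holds; inactive = neither condition holds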
T cruzi growth-2 – Trypanosoma cruzi proliferation inhibition; shares compounds with T cruzi growth-1; T. cruzi beta-gal in NIH3T3, GalScreen luminescence, 90 h; inhibition, % at 8.35 µM; 72% of 5,600 active; AID 651739;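 active = mean replicate inhibition above about 95% and at least 55% of replicates individually reaching it, limit read from the data; inconclusive = only one of the two criteria is met; inactive = neither criterion is met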
T cruzi growth-3 – blocks T. cruzi growth in NIH3T3 host cells. inhibition, % at 2.09 µM. AID 651740. shares compounds with T cruzi growth-1. 21% of 5,600 active. T. cruzi beta-gal in NIH3T3, GalScreen luminescence, 90 h;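 active = mean inhibition above about 95%, with at least 55% of replicates also reaching it, limit read from the data; inconclusive = meets just one of the two conditions; inactive = meets neither condition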;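 also: plate controls were neutral control median for no effect and positive control median for full effect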
3T3 cytotox – kills mouse NIH/3T3 fibroblasts; shares compounds with T cruzi growth-1; NIH/3T3 viability, CellTiter-Glo ATP luminescence, 90 h; cytotoxicity (signal decrease), % at 8.35 µM; 14% of 5,600 active;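 active = mean signal decrease across replicates above about 35% based on untreated-well scatter, with enough replicates individually passing, limit read from the data; inconclusive = no rule stated though some were filed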;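 also: 0% = median of neutral control wells and 100% = median of positive control wells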
NIH3T3 tox 2 – kills mouse NIH/3T3 fibroblasts | 56% of 5,600 active | NIH/3T3 viability, CellTiter-Glo ATP luminescence, 90 h | inhibition, % at 24.9 µM | shares compounds with T cruzi growth-1;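 active = mean loss of cell viability signal at or above a set limit, and enough replicates individually reaching it; inconclusive = meets only the mean limit or only the replicate share; inactive = meets neither condition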;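 also: 0% = median of neutral control wells and 100% = median of positive control wells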
* marks the source's active call; other numbers are inactive results; u = inconclusive; x = not tested or not shown. Only a selection was taken, and hits are over-represented in it overall.

SMILES	GASC1 inh	IDH1 mut inh	T cruzi growth-1	T cruzi growth-2	T cruzi growth-3	3T3 cytotox	NIH3T3 tox 2
O=C(CN1CCOCC1)N[C@H]1CC[C@H](CCNC(=O)C2CCCCC2)O[C@H]1CO	5	0	x	x	x	x	x
C[C@@H]1CCCCO[C@H](CN(C)C(=O)C2CCCCC2)[C@H](C)CN([C@@H](C)CO)C(=O)c2cc(NS(=O)(=O)c3ccc(Cl)cc3)ccc2O1	0	x	u	u	86	17	95*
CC(C)CC#Cc1ccc2c(c1)O[C@H](CN(C)Cc1ccncc1)[C@@H](C)CN([C@H](C)CO)S2(=O)=O	2	0	122*	104*	104*	30	105*
OC[C@@H]1[C@@H](c2ccc(-c3ccccc3F)cc2)[C@@H]2CN(Cc3ccncc3)CCCCN12	3	x	75	x	x	x	x
CC(=O)NC[C@H]1[C@@H](c2ccc(-c3cccc(F)c3)cc2)[C@@H](CO)N1C(=O)C1CC1	1	x	x	x	x	x	x
C[C@H]1CCCCO[C@@H](CN(C)CC2CCCCC2)[C@@H](C)CN([C@@H](C)CO)C(=O)c2cc(NC(=O)Nc3ccc(C(F)(F)F)cc3)ccc2O1	x	2	86	x	x	x	x
CCN(C[C@@H]1N[C@@H](CO)[C@H]1c1ccc(-c2ccc(F)cc2)cc1)C(=O)CN(C)C	0	x	109*	100*	89	u	104*
Cc1cc2ncn(CC(O)COc3ccc(N)cc3)c2cc1C (centres undefined)	x	0	x	x	x	x	x
COc1ccc(S(=O)(=O)Nc2ccc3c(c2)C(=O)N([C@H](C)CO)C[C@H](C)[C@@H](CN(C)Cc2ccc(C(F)(F)F)cc2)OCCCC[C@@H](C)O3)cc1	-1	x	98*	102*	38	9	84*
COc1ccc(C#Cc2ccc3c(c2)[C@H]2[C@H](CCN2C(=O)c2ccccc2F)[C@H](CO)N3)cc1	-1	x	u	106*	99*	43*	62*
C[C@@H]1CN([C@@H](C)CO)C(=O)c2cccc(NC(=O)C3CCCCC3)c2O[C@@H]1CN(C)Cc1ccncc1	-1	x	60	x	x	x	x
C[C@@H]1CN([C@@H](C)CO)S(=O)(=O)c2ccc(C#Cc3ccccc3)cc2O[C@H]1CN(C)S(=O)(=O)c1ccccc1F	-3	0	124*	109*	88	41*	47*
CC(C)(C)c1ccc(S(=O)(=O)NCC(=O)Nc2cccc(Cl)c2)cc1	x	0	x	x	x	x	x
C[C@H](CO)N1C[C@H](C)[C@H](CN(C)C(=O)[C@H](Cc2ccccc2)N(C)C)OCc2ccccc2-c2c(n(C)c3ccccc23)C1=O	0	0	u	88	35	16	u
CCCC#Cc1ccc([C@@H]2[C@@H](CO)N3CCCCN(C(=O)NC4CCCC4)C[C@@H]23)cc1	1	x	86	x	x	x	x
CN(C)CC(=O)N1[C@H](CO)[C@H](c2ccc(C#CC3CCCC3)cc2)[C@@H]1C#N	2	-2	96*	101*	107*	12	9
C[C@@H]1CCCCO[C@@H](CN(C)C(=O)Nc2ccc(C(F)(F)F)cc2)[C@@H](C)CN([C@H](C)CO)C(=O)c2cc(NC(=O)Cc3ccccc3)ccc2O1	-2	x	u	108*	35	6	19
COc1ccccc1NC(=O)CSc1nc(C)cc(C(F)(F)F)n1	x	0	x	x	x	x	x
O=C(CSc1nc2ccccc2c(=O)[nH]1)Nc1ccccc1Cl	x	0	x	x	x	x	x
CCOC(=O)c1ccc(COc2ccc(-c3cnc4ccccc4n3)cc2)o1	x	0	x	x	x	x	x
CCc1cnc(N2[C@@H](C#N)[C@H](c3ccc(C#CC(C)C)cc3)[C@@H]2CO)s1	-1	x	107*	112*	52	-5	-2
C/C=C/c1ccc([C@H]2[C@@H](CO)N(C(=O)Nc3ccccc3F)[C@H]2C#N)cc1	0	1	105*	87	56	10	48*
Cc1ccc(C)c(NC(=O)CN(c2cccc(F)c2)S(C)(=O)=O)c1	x	0	x	x	x	x	x
Cc1ccc(-c2cnc3c(c2)C(=O)N([C@H](C)CO)C[C@@H](C)[C@H](CN(C)CC2CCCCC2)O3)cc1	2	4	35	x	x	x	x
CC(C)NC(=O)N(C)C[C@H]1Oc2cc(C#Cc3ccccn3)ccc2S(=O)(=O)N([C@H](C)CO)C[C@H]1C	-1	3	111*	99*	46	4	40*
SMILES	GASC1 inh	IDH1 mut inh	T cruzi growth-1	T cruzi growth-2	T cruzi growth-3	3T3 cytotox	NIH3T3 tox 2
C[C@@H]1CCCCO[C@H](CN(C)Cc2ccc3c(c2)OCO3)[C@H](C)CN([C@H](C)CO)C(=O)c2cc(NC(=O)c3ccncc3)ccc2O1	5	2	114*	102*	15	-4	-9
Cc1ccc(-c2ccc3c(c2)O[C@@H](CN(C)C(=O)C2CCCCC2)[C@@H](C)CN([C@@H](C)CO)S3(=O)=O)cc1	-3	-2	125*	100*	93	22	106*
C[C@@H]1CCCCO[C@@H](CN(C)S(=O)(=O)c2cccs2)[C@@H](C)CN([C@@H](C)CO)C(=O)c2cc(NC(=O)Nc3ccc(F)cc3)ccc2O1	0	1	27	x	x	x	x
O=C(Nc1sc2c(c1C(=O)NCc1ccco1)CCCC2)c1ccc(Br)cc1	x	0	x	x	x	x	x
COCC#Cc1ccc2c(c1)O[C@H](CN(C)S(=O)(=O)c1cccc(F)c1)[C@@H](C)CN([C@@H](C)CO)S2(=O)=O	-2	0	81	x	x	x	x
C=CCN1C(=O)[C@@]2(O[C@@H](CCn3cc(CCO)nn3)[C@H]([Si](C)(C)c3ccc(OC)cc3)[C@H]2C)c2cc(N3C(=O)c4cccc5cccc3c45)ccc21	x	-1	x	x	x	x	x
C[C@H](CO)N1C[C@H](C)[C@H](CN(C)C(=O)NC2CCCCC2)Oc2cc(/C=C/c3ccccc3)ccc2S1(=O)=O	-2	x	x	x	x	x	x
C[C@@H]1CN([C@@H](C)CO)S(=O)(=O)c2ccc(C#CC3CC3)cc2O[C@@H]1CN(C)Cc1cccc(F)c1	4	0	x	x	x	x	x
CC(C)(O)C#Cc1ccc([C@@H]2[C@@H](CO)N3CCCCN(C(=O)c4ccc(F)cc4)C[C@H]23)cc1	1	x	44	x	x	x	x
C[C@@H]1CN([C@@H](C)CO)C(=O)c2cc(NS(=O)(=O)c3ccccc3)ccc2O[C@@H](C)CCCCO[C@H]1CN(C)S(=O)(=O)c1ccc(F)cc1	-1	1	57	x	x	x	x
CC(C)C#Cc1ccc2c(c1)O[C@H](CN(C)C(=O)c1ccccc1)[C@H](C)CN([C@H](C)CO)S2(=O)=O	0	-1	88	x	x	x	x
CC(=O)c1ccc(NC(=O)CSc2nc(C)c(C)c(=O)[nH]2)cc1	x	0	x	x	x	x	x
CCN(CC(=O)Nc1cccc(Cl)c1C)S(=O)(=O)c1ccc(OC)cc1	x	0	x	x	x	x	x
O=C(C[C@@H]1CC[C@@H](NC(=O)Nc2ccccc2)[C@H](CO)O1)NCc1ccccn1	0	0	108*	-12	-4	-9	3
